LANA-H2B inh: blocks KSHV LANA binding to histone H2A/H2B; inhibition, % (no concentration beside the values); cell-free LANA-H2A/H2B peptide, fluorescence polarization; actives 0.6% (n = 320,000); in the data active = inhibition mostly above about 10%, no sharp cut-off; inactive = mostly below about 6.7%
Target sequence (Q9QR71 whole entry, looked up): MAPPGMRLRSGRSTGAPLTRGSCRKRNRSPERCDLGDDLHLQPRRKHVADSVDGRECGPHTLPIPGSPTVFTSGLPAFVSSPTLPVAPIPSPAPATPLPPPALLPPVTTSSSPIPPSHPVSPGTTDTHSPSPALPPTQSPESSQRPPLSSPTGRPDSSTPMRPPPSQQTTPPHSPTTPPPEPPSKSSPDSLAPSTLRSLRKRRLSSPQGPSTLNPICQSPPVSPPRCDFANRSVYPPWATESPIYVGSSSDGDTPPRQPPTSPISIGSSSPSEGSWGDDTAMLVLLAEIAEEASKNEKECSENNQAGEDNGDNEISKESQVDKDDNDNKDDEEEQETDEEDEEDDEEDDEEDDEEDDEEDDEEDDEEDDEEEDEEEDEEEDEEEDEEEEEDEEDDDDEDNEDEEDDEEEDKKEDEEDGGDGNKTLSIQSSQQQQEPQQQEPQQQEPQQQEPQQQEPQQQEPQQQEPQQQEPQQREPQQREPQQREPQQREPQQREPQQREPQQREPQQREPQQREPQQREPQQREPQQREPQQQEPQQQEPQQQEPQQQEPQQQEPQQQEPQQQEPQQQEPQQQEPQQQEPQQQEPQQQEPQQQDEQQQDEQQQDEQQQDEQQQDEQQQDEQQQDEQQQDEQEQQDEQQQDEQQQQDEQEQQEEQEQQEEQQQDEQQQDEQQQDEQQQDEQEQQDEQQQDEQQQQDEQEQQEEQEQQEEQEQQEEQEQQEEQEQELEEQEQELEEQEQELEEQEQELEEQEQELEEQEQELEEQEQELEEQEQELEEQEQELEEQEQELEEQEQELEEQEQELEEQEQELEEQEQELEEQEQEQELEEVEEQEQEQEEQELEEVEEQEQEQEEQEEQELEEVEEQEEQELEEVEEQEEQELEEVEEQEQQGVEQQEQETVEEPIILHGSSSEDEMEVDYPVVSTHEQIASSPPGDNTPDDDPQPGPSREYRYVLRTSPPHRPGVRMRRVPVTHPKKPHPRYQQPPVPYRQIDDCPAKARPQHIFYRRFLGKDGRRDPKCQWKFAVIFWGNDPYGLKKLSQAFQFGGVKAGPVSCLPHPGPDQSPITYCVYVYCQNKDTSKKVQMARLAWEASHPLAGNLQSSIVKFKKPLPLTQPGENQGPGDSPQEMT
MEX-5 binding: C. elegans MEX-5 TCR-2 RNA binding activity | activity score (negative = inhibition of binding), % at 10 µM | AID 1832 | Q9XUB2 | actives 0.38% (n = 300,000) | MEX-5/FITC-TCR2 RNA binding, fluorescence polarization; hits give low values;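 active = inhibition past about -25% in most replicates, and total fluorescence under double the plate's negative control median, limit read from the data; inconclusive = replicates evenly split on the limit, or fluorescence at least double controls; inactive = too little inhibition in most replicates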
RanGTP-Imp inh: inhibitors of RanGTP-importin-beta interaction, primary screen, biochemical, FRET, CFP-Ran, YFP-importin-beta, homogeneous; cell-free CFP-Ran/YFP-importin-beta FRET ratio; inhibition, % (concentration not given with the values); actives 1.1% (n = 300,000); AID 2216;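 active = more than half of the replicate wells show a fall in the fluorescence ratio signal beyond about 16%, limit read from the data, passing the limit was not always enough; inconclusive = exactly half of the replicate wells pass the set limit; inactive = fewer than half of replicates pass the limit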
Runt-SMMHC FRET: inhibitors of human RUNX1 Runt domain binding to CBFb-SMMHC. Q01196+Q13951. Cerulean-Runt/Venus-CBFb-SMMHC FRET ratio 530/480, 1 h. actives 0.74% (n = 220,000). inhibition, % at 20 µM;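 active = mean inhibition across duplicate retests at 20 µM reaching about 50%, limit read from the data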;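 note: inhibitors lower the FRET ratio by blocking Runt binding to CBFb-SMMHC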
EBV gp42 inh: inhibitors of Epstein-Barr virus glycoprotein 42; Q1HVG2; Fluorescence polarization binding assay, mP read-out; inhibition, % (tested at 21.74 µM); actives 0.42% (n = 220,000); AID 1085; in the data active = inhibition above about 50%
Runt-CBFb FRET: inhibitors of human RUNX1 Runt domain binding to CBFb. Q01196+Q13951. Cerulean-Runt/Venus-CBFb FRET ratio 530/480, 1 h. inhibition, % at 20 µM. actives 0.46% (n = 220,000);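 active = inhibition over about 50% at 20 µM in the single-dose screen, limit read from the data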
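Assay system: Cerulean-Runt domain / Medium: Tris 50 mM pH 7.5, KCl, K2SO4, 0.01% BSA / Timing: protein complex preformed 1 h, compound exposure 1 h, room temperature, dark / Measured by: FRET, excitation 422 nm, emission at 530 and 480 nm / Evaluation: loss of energy transfer signal / Control set: 5 µM unlabeled CBFb as full-inhibition high control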
Hits are given with their value; – = inactive; ? = inconclusive; · = no result shown; + = active, no number. Shown are actives, neighbours in structure and some others; about 2.4% of the full set was active somewhere.

SMILES	LANA-H2B inh	MEX-5 binding	RanGTP-Imp inh	Runt-SMMHC FRET	EBV gp42 inh	Runt-CBFb FRET
Nn1c(SCC(=O)NC(=O)NCc2ccco2)nnc1-c1ccc(OC(F)F)cc1	–	–	–	–	62	–
CCOc1ccc(N)c(SSc2cc(OCC)ccc2N)c1	–	–	–	·	·	·
O=C(OCCN1C(=O)c2cccc3c(N4CCOCC4)ccc(c23)C1=O)c1ccccc1Cl	27	?	–	–	146	–
Cc1c(NC(=O)C(C)OC(=O)/C=C/c2ccc(OC(F)F)cc2)c(=O)n(-c2ccccc2)n1C (stereo not drawn)	–	–	–	·	·	·
Cc1ccc(NC(=O)CC2OC(=O)c3ccccc32)cc1S(=O)(=O)N1CCCCCC1 (stereo not drawn)	11.0	·	·	·	·	·
COCCCNC(=O)CCC(=O)NNc1nc2ccccc2c2nc(C)nn12	–	-50	–	–	–	–
COc1ccc(/C=N/n2c(-c3ccc(C)cc3)n[nH]c2=S)cc1OC	–	–	–	–	–	–
O=C(O)c1cccc(NC(=O)c2ccccc2NC(=O)c2ccccc2F)c1	16.7	–	–	·	·	·
CSC1=NC2(CCCCC2)CC12C=CC(=O)C=C2	–	–	–	–	–	–
CCC(C)(C)NC(=O)C(c1cccn1C)N(C(=O)Cn1nnc2ccccc21)c1ccc(F)cc1 (stereo not drawn)	–	–	–	–	–	–
Cc1c(N)c(C(C)(C)C)cc(C(C)(C)C)c1[N+](=O)[O-]	–	–	–	–	–	–
O=C(CC1(O)C(=O)Nc2ccccc21)c1cccnc1 (stereo not drawn)	–	–	–	–	–	–
CC(C)(C)c1ccc(S(=O)(=O)NCC(=O)N2CCCC2)cc1	–	–	–	·	·	·
COc1ccccc1N1CCN(/N=C/C=C/c2ccccc2[N+](=O)[O-])CC1	–	–	–	–	–	–
CCC1Oc2ccc(C)cc2N(CC(=O)NCCCN2CCOCC2)C1=O (stereo not drawn)	–	–	–	·	·	·
CC[n+]1c(C)sc2cc(C)ccc21	9.2	–	–	–	–	–
CSC(=NC#N)N1CCN(c2ccccn2)CC1	30	–	–	–	–	–
CC(=O)Nc1c(C(N)=O)oc2ccc(Cl)cc12	–	–	–	–	–	–
CN(CC1COCCO1)C(=O)c1cc(COc2c(F)cccc2F)on1 (stereo not drawn)	115.5	–	–	·	·	·
O=C(/C=C/c1ccc(O)c(O)c1)OC1C(O)CC(OC(=O)/C=C/c2ccc(O)c(O)c2)(C(=O)O)CC1O (stereo not drawn)	–	-32.3	–	–	–	–
C=CCN(CC=C)c1nc2ccccc2nc1C(C#N)C(=O)OC(C)C (stereo not drawn)	–	–	28.7	114.9	–	–
Cn1c2ccccc2c(=O)c2cc(C#Cc3ccc(N)cc3)ccc21	–	–	50	·	·	·
CC(NCC(=O)Nc1ccccc1C(=O)NC1CC1)c1ccc(F)cc1F (stereo not drawn)	–	·	·	·	·	·
Cc1ccc(NC(=O)CNC2CCCCC2)cc1Cl	–	–	–	·	·	·
COCCCn1c(=NC(=O)c2ccc3c(c2)OCO3)c(C#N)cc2c(=O)n3cccc(C)c3nc21	·	·	·	155	·	127
SMILES	LANA-H2B inh	MEX-5 binding	RanGTP-Imp inh	Runt-SMMHC FRET	EBV gp42 inh	Runt-CBFb FRET
CCc1ccc(N2C(=O)CN(Cc3cccs3)C2=S)cc1	+	–	–	–	–	–
Cc1ccc(NC(=O)ON=C2CCCC2)cc1	–	–	–	–	–	–
COc1cc(C[C@@H](C)[C@@H](C)Cc2ccc(O)c(OC)c2)ccc1O	–	·	·	·	·	·
COc1ccc(S(=O)(=O)N2CCCC2)c(Cl)c1Cl	–	–	–	–	–	–
O=S(=O)(Nc1ccc(-c2nc3cccnc3s2)cc1)c1cccs1	–	–	–	144.8	–	90.9
CN(Cc1ccccc1)C(=O)COc1cccnc1[N+](=O)[O-]	–	–	–	·	·	·
COC(=O)CCCC1=CC2=C(c3ccccc3)C(=O)C(C)(OC(=O)C3CCCC3)C(=O)C2=CN1C1CC1 (stereo not drawn)	59	–	–	–	–	–
Cc1cc(NS(=O)(=O)c2ccc(Nc3nc(-c4ccc(C)c(C)c4)cs3)cc2)no1	–	–	–	–	–	–
CCOc1ccccc1-c1nc2c(s1)CCc1onc(-c3ccc(OC)cc3)c1-2	–	–	–	·	·	·
O=C(CSc1n[nH]c(=O)[nH]c1=O)NC1CC1	–	–	–	–	–	–
CN(C(=O)COC(=O)CNC(=O)c1ccccc1F)C1CCCCC1	–	–	–	·	·	·
CCOC(=O)c1ccccc1NC(=O)COC(=O)CN1C(=O)C2CC=CCC2C1=O (stereo not drawn)	161.7	–	–	·	·	·
Cc1cccnc1CN1CCN(Cc2nc(C(c3ccccc3)c3ccccc3)no2)CC1	–	–	?	–	–	–
CC(C)c1[nH]nc2c1C(c1ccco1)C(C#N)=C(N)O2 (stereo not drawn)	–	–	–	–	–	–
O=C(CN1CCN(Cc2ccccc2)CC1)Nc1cccc(C(F)(F)F)c1	–	–	–	–	–	–
Cc1cc(Nc2ccccc2)n(CCO)n1	–	–	–	–	–	–
N#CC1=C(N)N2C(=C(C#N)C1c1ccccc1)Sc1ccccc12 (stereo not drawn)	–	-33	?	–	90	–
CCOC(=O)c1cc(C(=O)OCC)c2ccccn2c1=O	–	–	66	60	–	97
Fc1ccc(N=c2ssnc2Cl)c(F)c1	–	-30	–	–	–	–
Cc1cc(C)c2nc(C(F)(F)F)nc(NCCCN3CCCC3=O)c2c1	19.3	–	–	–	–	–
N#Cc1ccccc1NC(=O)c1ccc2c(c1)OCCO2	–	–	–	·	·	·
Cc1cc(NC(=O)CCC(=O)N(CC(=O)NC2CCCC2)c2ccccc2)no1	22	–	–	–	–	–
Cc1cc(S(=O)(=O)Nc2ccc(C(=O)NCc3ccncc3)cc2)ccc1F	–	–	·	·	·	·
N#C/C(=C\c1c(N2CCOCC2)nc2ccccn2c1=O)C(=O)NC1CCS(=O)(=O)C1 (stereo not drawn)	–	–	–	82	–	–
CCCCC1=CC2=C(c3ccco3)C(=O)C(C)(OC(=O)c3ccc(OC)cc3)C(=O)C2=CN1C1CCCC1 (stereo not drawn)	–	-29	–	·	·	·
COc1ccccc1CCC(=O)OCc1csc(CC(=O)Nc2ccccc2C)n1	–	-27	–	·	·	·

Bioassay records from PubChem.
